# Reference: ChEMBL document CHEMBL4673180, “Synthesis of quinone imine and sulphur-containing compounds with antitumor and trypanocidal activities: redox and biological implications” (RSC Med Chem, 2020)
# Calls of active or inactive are those of the source. No cut-off for these calls is given here.
# Key:
# [1] = tested on: HL-60; assay: Cytotoxicity against human HL-60 cells assessed as reduction in cell viability after 72 hrs by MTT assay; assay type: functional, cell-based; details: HL-60, 72 h
# Outline: (§1)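 Cells were grown in medium with 10% FBS, 2 mM L-glutamine, penicillin and streptomycin at 37 °C, 5% CO2. Compounds in DMSO (0.1% final) were applied for 72 h. MTT (0.5 mg/mL) was added for 3 h, formazan dissolved in DMSO, and absorbance read at 550 nm. IC50 by nonlinear regression; three independent experiments in triplicate.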
# [2] = tested on: L929; assay: Cytotoxicity against mouse L929 cells assessed as reduction in cell viability after 72 hrs by MTT assay; assay type: cell-based; details: L929, 72 h
# Outline: as §1, with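 “CO2. Seeding per well was 0.1 × 10^6 for leukaemia, PC3, L929 and NCI-H460, and 0.7 × 10^5 for HCT-116.” for “CO2.”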
# [3] = tested on: Trypanosoma cruzi; assay: Antitrypanosomal activity against Trypanosoma cruzi Y strain bloodstream trypomastigotes assessed as lysis of parasite in presence of 5 % mouse blood incubated for 24 hrs by Neubauer chamber method; assay type: functional, organism-based
# Outline: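 Y strain bloodstream trypomastigotes came from infected albino mice at peak parasitaemia, purified by differential centrifugation, in RPMI at 10^7 cells/mL with 10% mouse blood. They were mixed 1:1 with compound at twice the final concentration (5% blood final), 24 h at 4 °C, with DMSO ≤0.4% final. Neubauer chamber counting; IC50 is 50% lysis; at least three independent experiments.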
# [4] = tested on: Trypanosoma cruzi; assay: Antitrypanosomal activity against Trypanosoma cruzi Y strain bloodstream trypomastigotes assessed as lysis of parasite in absence of mouse blood incubated for 24 hrs by Neubauer chamber method; assay type: functional, organism-based
# Outline: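 T. cruzi Y strain bloodstream trypomastigotes came from infected albino mice at peak parasitaemia and were purified by differential centrifugation. They were exposed to compounds for 24 h at 37 °C without blood. Parasites were counted in a Neubauer chamber, and IC50 is the concentration lysing 50% of parasites. Values are mean ± SD of at least three independent experiments.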
# [5] = Selectivity index, ratio of IC50 for mouse L929 cells to IC50 for human PC3 cells after 72 hrs by MTT assay; assay type: toxicity; details: L929 cells versus PC3 cells, read-out: Ratio IC50
# Outline: (§2)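 Both cell types were kept in medium with 10% FBS, 2 mM L-glutamine and penicillin/streptomycin at 37 °C, 5% CO2. Seeding was 0.7 × 10^5 cells per well for HCT-116, 0.1 × 10^6 for the other lines. Cells got compound in DMSO (0.1% final) for 72 h, then 0.5 mg/mL MTT for 3 h, with formazan read at 550 nm. IC50 came from nonlinear regression over three independent experiments in triplicate. SI is the L929 IC50 divided by the cancer-line IC50.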
# [6] = Cytotoxicity against albino Swiss mouse peritoneal macrophages assessed as reduction in cell viability incubated for 24 hrs by Presto blue assay; assay type: tissue-based, Macrophage; details: read-out: LC50
# Outline: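 Primary peritoneal macrophages from Albino Swiss mice were seeded at 2.5 × 10^4 cells per well in RPMI-1640 (pH 7.2, 10% FBS, 2 mM glutamine) and grown 24 h at 37 °C. They were then treated 24 h at 37 °C with compound from DMSO stock (final DMSO ≤0.4%).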
# [7] = tested on: NCI-H460; assay: Cytotoxicity against human NCI-H460 cells assessed as reduction in cell viability after 72 hrs by MTT assay; assay type: functional, cell-based; details: NCI-H460, 72 h; outline: as §1
# [8] = tested on: K562; assay: Cytotoxicity against human K562 cells assessed as reduction in cell viability after 72 hrs by MTT assay; assay type: functional, cell-based; details: K562, 72 h
# Outline: as §1, with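 “CO2. Seeding per well was 0.1 × 10^6 for leukaemia, PC3, L929 and NCI-H460, and 0.7 × 10^5 for HCT-116.” for “CO2.”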
# [9] = Selectivity index, ratio of LC50 for cytotoxicity against albino Swiss mouse peritoneal macrophages to IC50 for Antitrypanosomal activity against Trypanosoma cruzi Y strain bloodstream trypomastigotes assessed as lysis of parasite in absence of mouse blood; assay type: toxicity
# Outline: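 Y-strain bloodstream trypomastigotes came from infected albino mice at peak parasitaemia and were purified by differential centrifugation into RPMI. They were exposed 24 h at 37 °C without blood to compound (DMSO ≤0.4%).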
# [10] = Selectivity index, ratio of IC50 for mouse L929 cells to IC50 for human Lucena1 cells after 72 hrs by MTT assay
# Outline: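 Selectivity index is the ratio of IC50 in murine L929 fibroblasts to IC50 in Lucena 1 cells, each measured by 72 h MTT assay (absorbance 550 nm). IC50 values came from nonlinear regression of three independent experiments in triplicate.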
# [11] = tested on: HCT-116; assay: Cytotoxicity against human HCT-116 cells assessed as reduction in cell viability after 72 hrs by MTT assay; assay type: functional, cell-based; details: HCT-116, 72 h
# Outline: as §1, with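 “CO2. Seeding per well was 0.1 × 10^6 for leukaemia, PC3, L929 and NCI-H460, and 0.7 × 10^5 for HCT-116.” for “CO2.”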
# [12] = Selectivity index, ratio of LC50 for cytotoxicity against albino Swiss mouse peritoneal macrophages to IC50 for Antitrypanosomal activity against Trypanosoma cruzi Y strain bloodstream trypomastigotes assessed as lysis of parasite in presence of 5 % mouse blood; assay type: toxicity
# Outline: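 Y-strain bloodstream trypomastigotes came from infected albino mice at peak parasitaemia and were purified by differential centrifugation. They were resuspended at 10^7/mL in RPMI with 10% mouse blood and mixed 1:1 with compound at twice the final concentration (DMSO ≤0.4%). Incubation was 24 h at 4 °C (5% blood per footnote).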
# [13] = Selectivity index, ratio of IC50 for mouse L929 cells to IC50 for human NCI-H460 cells after 72 hrs by MTT assay; assay type: toxicity; details: L929 cells versus NCI-H460 cells, read-out: Ratio IC50; outline: as §2
# [14] = tested on: PC-3; assay: Cytotoxicity against human PC-3 cells assessed as reduction in cell viability after 72 hrs by MTT assay; assay type: functional, cell-based; details: PC-3, 72 h
# Outline: as §1, with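 “CO2. Seeding per well was 0.1 × 10^6 for leukaemia, PC3, L929 and NCI-H460, and 0.7 × 10^5 for HCT-116.” for “CO2.”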
# [15] = Cytotoxicity against human Lucena1 cells assessed as reduction in cell viability after 72 hrs by MTT assay; assay type: functional, cell-based; details: Lucena 1, 72 h
# Outline: as §1, with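 “CO2. Seeding per well was 0.1 × 10^6 for leukaemia, PC3, L929 and NCI-H460, and 0.7 × 10^5 for HCT-116.” for “CO2.”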
# [16] = Selectivity index, ratio of IC50 for mouse L929 cells to IC50 for human K-562 cells after 72 hrs by MTT assay; assay type: toxicity; details: L929 cells versus K-562 cells, read-out: Ratio IC50; outline: as §2
# [17] = Selectivity index, ratio of IC50 for mouse L929 cells to IC50 for human HCT116 cells after 72 hrs by MTT assay; assay type: toxicity; details: L929 cells versus HCT116 cells, read-out: Ratio IC50; outline: as §2
# [18] = Selectivity index, ratio of IC50 for mouse L929 cells to IC50 for human HL-60cells after 72 hrs by MTT assay; assay type: toxicity; details: L929 cells versus HL-60 cells, read-out: Ratio IC50; outline: as §2
# [19] = tested on: K562; assay: Induction of reactive oxygen species generation in human K562 cells at 40 uM measured after 3 hr by H2DCFDA probe-based flow cytometry; assay type: functional, cell-based
# Outline: (§3)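 K-562 cells were pre-loaded with 10 μM CM-H2DCFDA for 1 h in the dark at 37 °C/5% CO2, washed with PBS, then incubated with compound in fresh medium for 1 or 3 h. Cells were resuspended in PBS with 1 μg/mL propidium iodide and analysed by flow cytometry on ice. DCF fluorescence (ex 490/em 525 nm) was read in PI-negative cells, 10 000 events per sample. Menadione 20 μM and H2O2 150 μM were positive controls. Mean ± SEM of three independent experiments.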
# [20] = tested on: K562; assay: Induction of reactive oxygen species generation in human K562 cells at 40 uM measured after 1 hr by H2DCFDA probe-based flow cytometry; assay type: functional, cell-based; outline: as §3
Compound,IC50 [1],IC50 [2],IC50 [3],IC50 [4],selectivity ratio at 72 h [5],CC50 at 24 h [6],IC50 [7],IC50 [8],selectivity ratio [9],Ratio IC50 [10],IC50 [11],selectivity ratio [12],selectivity ratio at 72 h [13],IC50 [14],IC50 [15],selectivity ratio at 72 h [16],selectivity ratio at 72 h [17],selectivity ratio at 72 h [18],Activity [19],Activity [20]
Cc1ccc(SC2=CC(=O)C(=O)c3ccccc32)cc1,4.14 µM,> 20 µM,88.7 µM,3.4 µM,0.8,81.4 µM,> 20 µM,14.9 µM,23.9,2.1,> 20 µM,0.92,0.8,> 20 µM,12.8 µM,1.8,1.3,6.6,–,–
COc1ccc(SC2=CC(=O)C(=O)c3ccccc32)cc1,9.38 µM,> 20 µM,112 µM,3.9 µM,1,41.5 µM,> 20 µM,13.3 µM,10.6,1,> 20 µM,0.37,1,> 20 µM,> 20 µM,2.5,1,3.6,–,–
C#CCOC1=C/C(=N\c2ccc(Cl)cc2)c2ccccc2C1=O,11 µM,> 20 µM,–,–,2.1,–,16.2 µM,12.8 µM,–,1.9,18.9 µM,–,1.9,14.6 µM,16.4 µM,2.4,1.6,2.8,Active,–
O=C(Cn1ccnc1[N+](=O)[O-])NCc1ccccc1 [BENZNIDAZOLE],–,–,–,9.7 µM,–,> 4000 µM,–,–,> 413,–,–,> 38.6,–,–,–,–,–,–,–,–
Cc1ccc(S(=O)(=O)n2cc(COC3=C/C(=N\c4ccc(Br)cc4)c4ccccc4C3=O)nn2)cc1,4.22 µM,> 17.8 µM,> 500 µM,–,5.2,> 100 µM,9.41 µM,5.4 µM,–,5.3,9.25 µM,–,1.9,3.41 µM,3.32 µM,3.3,1.9,4.2,Active,–
O=C1C=C(Sc2ccccc2)c2ccccc2C1=O,6.08 µM,> 20 µM,24.3 µM,1.3 µM,0.7,36.9 µM,> 20 µM,15.7 µM,28.4,1.8,12.8 µM,1.52,0.7,> 20 µM,15.6 µM,1.8,2.2,4.6,Active,Active
Cc1ccc(S(=O)(=O)n2cc(COC3=C/C(=N\c4ccccc4)c4ccccc4C3=O)nn2)cc1,6.71 µM,> 20 µM,> 500 µM,–,1,80.8 µM,7.22 µM,12.2 µM,–,5.6,5.37 µM,> 6.19,2.9,> 20 µM,3.67 µM,1.7,3.8,3.1,–,–
Cc1cccc(SC2=CC(=O)C(=O)c3ccccc32)c1,5.42 µM,> 20 µM,65.6 µM,4.6 µM,1,67.3 µM,> 20 µM,16.2 µM,14.6,2.8,19.6 µM,1.03,1,> 20 µM,12.7 µM,2.2,1.8,6.6,–,–
